Test [1] has as its target T1, Substance-K receptor (Homo sapiens) (UniProt P21452).
T1 sequence (whole entry): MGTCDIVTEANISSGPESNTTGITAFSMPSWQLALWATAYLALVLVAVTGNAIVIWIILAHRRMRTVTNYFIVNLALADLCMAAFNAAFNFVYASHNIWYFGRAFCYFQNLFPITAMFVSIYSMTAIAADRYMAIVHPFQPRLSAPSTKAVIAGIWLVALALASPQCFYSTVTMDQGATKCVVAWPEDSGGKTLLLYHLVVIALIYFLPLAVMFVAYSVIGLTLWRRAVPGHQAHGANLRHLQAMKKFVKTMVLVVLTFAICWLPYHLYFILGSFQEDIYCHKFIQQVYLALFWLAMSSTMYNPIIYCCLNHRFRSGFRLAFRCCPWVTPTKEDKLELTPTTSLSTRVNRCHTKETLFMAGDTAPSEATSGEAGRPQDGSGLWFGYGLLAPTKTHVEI
Briefly: Binding affinity against wild type human Wild-type tachykinin receptor 2 (hNK-2R) using [3H]nepadutant as a radioligand. Summed up:
(§1)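 Membranes from cells stably transfected with wild-type or mutant hNK-2R, incubated with [3H]nepadutant for 60 min at 20 °C in 50 mM Tris-HCl pH 7.4 containing peptidase inhibitors, 150 mM NaCl, 5 mM MnCl2 and 1 g/L BSA. Competitors ranged 0.3 pM–10 μM. Nonspecific binding was defined with 1 mM unlabeled ligand. Bound label was collected by filtration and counted. Means from ≥3 duplicate experiments.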

Test [2] has as its system Substance-K receptor (Homo sapiens), P21452 [Y169A]. Briefly: Binding affinity against Y169A human neurokinin-2 receptor (hNK-2R) using [3H]nepadutant as a radioligand. Summed up:
as §1

Test [3] concerns T2, Substance-K receptor (Homo sapiens), P21452 [S170A].
T2 sequence (whole entry): T1 sequence (whole entry) with S170A
Briefly: Binding affinity against S170A human neurokinin-2 receptor (hNK-2R) using [3H]nepadutant as a radioligand. Summed up:
as §1

The test system of test [4] is Substance-K receptor (Homo sapiens), P21452 [F168A]. Briefly: Binding affinity against F168A human neurokinin-2 receptor (hNK-2R) using [3H]-nepadutant as a radioligand. The method, boiled down:
as §1

Test [5] concerns Substance-K receptor (Homo sapiens), P21452 [Y206F]. Nature of the test: Binding affinity against Y206F human neurokinin-2 receptor (hNK-2R) using [3H]nepadutant as a radioligand. Summed up:
as §1

The test system of test [6] is Substance-K receptor (Homo sapiens), P21452 [H198A]. Nature of the test: Binding affinity against H198A human neurokinin-2 receptor (hNK-2R) using [3H]nepadutant as a radioligand. Summed up: as §1
The test system of test [7] is T2, Substance-K receptor (Homo sapiens), P21452 [S170A].
Test [8] has as its system T3, Substance-K receptor (Homo sapiens), P21452 [C167A].
T3 sequence (whole entry): T1 sequence (whole entry) with C167A
Nature of the test: Binding affinity against C167A human neurokinin-2 receptor (hNK-2R) using [3H]nepadutant as a radioligand; UB is Undetectable Binding. Summed up:
as §1

Test [9] concerns the target T1, Substance-K receptor (Homo sapiens). Briefly: Binding affinity against wild-type human Wild-type tachykinin receptor 2 (hNK-2R) using [125I]-NKA as a radioligand.
The test system of test [10] is Substance-K receptor (Homo sapiens), P21452 [Y269F]. Nature of the test: Binding affinity against Y269F human neurokinin-2 receptor (hNK-2R) using [3H]nepadutant as a radioligand. Summed up:
as §1

Test [11] deals with Substance-K receptor (Homo sapiens), P21452 [Y269A]. Nature of the test: Binding affinity against Y269A human neurokinin-2 receptor (hNK-2R) using [3H]nepadutant as a radioligand. Summed up: as §1
Test [12] relates to Substance-K receptor (Homo sapiens), P21452 [F112A]. Briefly: Binding affinity against F112A human neurokinin-2 receptor (hNK-2R) using [3H]nepadutant as a radioligand. The method, boiled down:
as §1

Test [13] relates to Substance-K receptor (Homo sapiens), P21452 [Q166A]. Nature of the test: Binding affinity against Q166A human neurokinin-2 receptor (hNK-2R) using [3H]nepadutant as a radioligand. Summed up:
as §1

The test system of test [14] is T4, Substance-K receptor (Homo sapiens), P21452 [Y266F].
T4 sequence (whole entry): T1 sequence (whole entry) with Y266F
Nature of the test: Binding affinity against Y266F human neurokinin-2 receptor (hNK-2R) using [3H]nepadutant as a radioligand; UB is Undetectable Binding. Summed up:
as §1

Test [15] has as its target T1, Substance-K receptor (Homo sapiens). Briefly: Binding affinity against wild-type human Wild-type tachykinin receptor 2 (hNK-2R) using [3H]-SR-48,968 as a radioligand. The method, boiled down: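 Radioligand [3H]SR48968 was incubated for 30 min at 20 °C with membranes from stably transfected wild-type or mutant hNK-2R cells, in Tris-HCl 50 mM pH 7.4 buffer with protease inhibitors, NaCl, MnCl2 and BSA. Test ligands ranged 0.3 pM–10 μM, with nonspecific binding in 1 mM unlabeled ligand. Filtration through PEI-soaked filters was followed by scintillation counting. pKi was derived by curve fitting, duplicate determinations.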

Positions count from the first letter of the chain named. Activity calls are given as the source filed them. No cut-off for these calls is given here. Where a SMILES comes first, the peptide text is derived from it. Bridges are numbered along the chain shown (N, C = ends). [ ]: non-standard residue; d: D form. The star is where a group is joined. NH(β-GlcNAc) = CC(=O)N[C@@H]1[C@@H](O)[C@H](O)[C@@H](CO)O[C@H]1N*; Dap = NC[C@H](N)C(=O)O

Sequence of Substance-K receptor (Homo sapiens), P21452 [F112A] (P21452 whole entry F112A): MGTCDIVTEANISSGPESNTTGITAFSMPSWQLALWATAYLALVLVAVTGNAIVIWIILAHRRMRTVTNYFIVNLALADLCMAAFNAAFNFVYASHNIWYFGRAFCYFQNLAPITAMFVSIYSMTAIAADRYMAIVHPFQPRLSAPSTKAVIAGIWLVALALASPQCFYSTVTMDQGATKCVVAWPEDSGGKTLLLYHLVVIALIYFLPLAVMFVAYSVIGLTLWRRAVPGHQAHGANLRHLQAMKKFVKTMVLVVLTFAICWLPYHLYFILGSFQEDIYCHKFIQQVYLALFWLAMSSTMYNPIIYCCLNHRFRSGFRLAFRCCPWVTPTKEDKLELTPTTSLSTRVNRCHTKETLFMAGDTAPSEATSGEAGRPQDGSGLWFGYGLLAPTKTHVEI
Sequence of Substance-K receptor (Homo sapiens), P21452 [Y269F] (P21452 whole entry Y269F): as the sequence (P21452 whole entry F112A) above, with A112F, Y269F counted along it
Sequence of Substance-K receptor (Homo sapiens), P21452 [F168A] (P21452 whole entry F168A): as the sequence (P21452 whole entry F112A) above, with A112F, F168A counted along it
Sequence of Substance-K receptor (Homo sapiens), P21452 [Y169A] (P21452 whole entry Y169A): as the sequence (P21452 whole entry F112A) above, with A112F, Y169A counted along it
Sequence of Substance-K receptor (Homo sapiens), P21452 [H198A] (P21452 whole entry H198A): as the sequence (P21452 whole entry F112A) above, with A112F, H198A counted along it
Sequence of Substance-K receptor (Homo sapiens), P21452 [Y269A] (P21452 whole entry Y269A): as the sequence (P21452 whole entry F112A) above, with A112F, Y269A counted along it
Sequence of Substance-K receptor (Homo sapiens), P21452 [Q166A] (P21452 whole entry Q166A): as the sequence (P21452 whole entry F112A) above, with A112F, Q166A counted along it
Sequence of Substance-K receptor (Homo sapiens), P21452 [Y206F] (P21452 whole entry Y206F): as the sequence (P21452 whole entry F112A) above, with A112F, Y206F counted along it

Regarding `CC(=O)N[C@@H]1[C@@H](O)[C@H](O)[C@@H](CO)O[C@H]1NC(=O)C[C@@H]1NC(=O)[C@H](CC(C)C)NC(=O)[C@@H]2CNC(=O)C[C@H](NC1=O)C(=O)N[C@@H](Cc1c[nH]c3ccccc13)C(=O)N[C@@H](Cc1ccccc1)C(=O)N2` (cyclo(D(NH(β-GlcNAc))DWF[Dap]L); lactam 2-5), the KD/Ki worked out at 4 nM in [1]; 4.1 nM in test [2]; 1.5 nM in [3]; 4.1 nM in test [4]; 1.1 nM in test [5]; 11.5 nM in test [6]. In addition, the KD/Ki in [7] was 1.9 nM; in [9], 2.4 nM; in test [10], 1.7 nM; in [11], 19 nM; in test [12] it was 22.1 nM; in test [13] it was 3.5 nM. In test [15], this compound yielded a KD/Ki of 9.1 nM. Also, the UB entry in test [8] and in test [14] was “inactive” each time.

The values above are taken from ChEMBL document CHEMBL1135528, “Monocyclic human tachykinin NK-2 receptor antagonists as evolution of a potent bicyclic antagonist: QSAR and site-directed mutagenesis studies” (J Med Chem, 2002).
